Bioassay records deposited in PubChem by several laboratories.
Mdm2-MdmX inh = inhibitors of human Mdm2/MdmX interaction. 330,000 tested, 3% active. inhibition, % at 8 µM. AID 485346. SaOS-2 split-luciferase Mdm2/MdmX complementation, luminescence;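 active means inhibition of at least 50% at 8 µM in the primary screen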
Target sequence (O15151 whole entry, looked up): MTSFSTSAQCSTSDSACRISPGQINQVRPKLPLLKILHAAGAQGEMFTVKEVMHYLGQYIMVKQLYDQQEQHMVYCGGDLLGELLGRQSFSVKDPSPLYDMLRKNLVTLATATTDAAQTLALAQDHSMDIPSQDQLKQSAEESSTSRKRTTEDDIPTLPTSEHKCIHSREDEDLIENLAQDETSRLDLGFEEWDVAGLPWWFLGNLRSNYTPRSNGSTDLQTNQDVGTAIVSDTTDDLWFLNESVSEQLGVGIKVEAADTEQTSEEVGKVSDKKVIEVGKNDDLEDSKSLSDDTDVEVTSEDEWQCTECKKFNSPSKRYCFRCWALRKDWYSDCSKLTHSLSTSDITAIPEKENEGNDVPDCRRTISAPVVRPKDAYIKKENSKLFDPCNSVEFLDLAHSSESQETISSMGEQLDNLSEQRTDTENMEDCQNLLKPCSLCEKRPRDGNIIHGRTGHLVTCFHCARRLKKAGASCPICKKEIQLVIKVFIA
Target sequence (Q00987 whole entry, looked up): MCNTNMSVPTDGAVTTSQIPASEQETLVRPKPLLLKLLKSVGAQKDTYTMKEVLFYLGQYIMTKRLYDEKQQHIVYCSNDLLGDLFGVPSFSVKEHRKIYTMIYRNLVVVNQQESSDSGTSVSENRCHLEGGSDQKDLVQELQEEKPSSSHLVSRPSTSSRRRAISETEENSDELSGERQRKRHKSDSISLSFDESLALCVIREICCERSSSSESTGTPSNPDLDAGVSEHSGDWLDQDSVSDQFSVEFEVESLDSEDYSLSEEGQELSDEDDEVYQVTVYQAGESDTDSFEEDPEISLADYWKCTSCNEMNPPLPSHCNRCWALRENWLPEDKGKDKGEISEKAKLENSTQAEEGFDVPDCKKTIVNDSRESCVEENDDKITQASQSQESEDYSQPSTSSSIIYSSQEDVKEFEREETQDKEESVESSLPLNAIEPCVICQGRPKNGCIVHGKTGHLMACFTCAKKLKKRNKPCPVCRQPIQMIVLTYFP
Beta apoptosis = beta cell apoptosis inhibition | INS-1E cytokine-induced death, ATP luminescence, 48 h; percent of positive-control rescue, neutral wells zero | protection from apoptosis, % (concentration not given with the values) | 300,000 tested, 0.8% active | AID 435005;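 active means Every replicate reaches about 75%, or at least half do and their mean reaches it too, limit read from the data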;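 further: higher means more ATP so stronger rescue from cytokine killing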
T cruzi inh = blocks replication of Trypanosoma cruzi; T. cruzi beta-gal in NIH3T3, luminescence, 90 h; inhibition, % (concentration not given with the values); 300,000 tested, 1.4% active; AID 1885;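 active means mean inhibition across valid replicates above about 55%, limit read from the data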;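 further: signal also drops with host cell toxicity which is not excluded here; higher percent means less beta-gal luminescence so fewer parasites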
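Material: NIH/3T3 host cells with β-galactosidase reporter T. cruzi; Input: 5,000 host fibroblasts per well; Medium: DMEM, 2% fetal bovine serum; Compound: 50 nL DMSO compound solution per well; Schedule: 3 h host attachment, then at least 90 h co-culture; Detection: luminescent β-galactosidase signal after 60 min lysis.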
UPR XBP1 act = adaptive UPR (XBP1) activation; activation, % at 20 µM; AID 463104; CHO-XBP1 luciferase reporter, IRE1-XBP1 UPR activation, luminescence; percent of tunicamycin response, DMSO as zero; 330,000 tested, 0.33% active;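 active means versus positive control, 20 µM dose yields 30% or more activation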
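assay system = CHO-XBP1 luciferase reporter cells | amount = 1000 cells/well | buffer or medium = F12 plus 10% FBS | compound dosing = single point, 20 µM final compound, 1% DMSO | incubation = 16-18 h cell attachment at 37 °C, then 6 h compound exposure | detection = Steady-Glo luminescence read | controls = tunicamycin 10 µg/mL and vehicle-only wells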
UPR CHOP act = apoptotic UPR (CHOP) activation; AID 449763; CHO-CHOP luciferase reporter, luminescence; percent of tunicamycin response over DMSO baseline; activation, % at 10 µM; 330,000 tested, 0.34% active;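 active means at 10 µM dose, activation of 40% or more, normalized to positive control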
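Test system: CHO-CHOP cells, stable luciferase reporter of PERK-eIF2a-CHOP signalling | Quantity: 500 CHO-CHOP cells per well | Buffer or medium: F12 plus 10% serum | Compound dosing: 10 µM single point, 0.5% DMSO | Schedule: 6 h compound treatment, 37 °C | Signal: Luciferase luminescence | Control set: Tunicamycin high control, DMSO low control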
CSC inhib = blocks cancer stem cells; cancer stem cell-like cells viability, luminescence; inhibition, % at 7.5 µM; 300,000 tested, 1.1% active; AID 2717; in the data active means inhibition above about 75%; tested in HMLE shEcad cells
Mdm2-MdmX conf = human Mdm2/MdmX binding inhibition, confirmed; shares compounds with Mdm2-MdmX inh; luminescent assay; inhibition, % at 8 µM; 10,000 tested, 55% active; AID 489028; in the data active means inhibition above about 40%
Full FLuc ctr = counter-screen for Mdm2/MdmX inhibitors: full-length luciferase; shares compounds with Mdm2-MdmX inh; SaOS-2 full-length luciferase counterscreen, luminescence; inhibition, % at 8 µM; 6,200 tested, 77% active;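 active means mean inhibition at 8 µM reaching about 37%, which flags the compound as non-specific, limit read from the data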;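 further: p53-null SaOS-2 cells with luciferase driven by a doxycycline-inducible promoter; compound on cells about two nights before reading with doxycycline added after day one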
A number is an active result; 0 = inactive; - = no result given. The list is not random: actives were taken first. Their share in the collection is about 5%.

SMILES | Mdm2-MdmX inh | Beta apoptosis | T cruzi inh | UPR XBP1 act | UPR CHOP act | CSC inhib | Mdm2-MdmX conf | Full FLuc ctr
CC[C@H]1CN2CCc3cc(OC)c(OC)cc3C2C[C@@H]1C[C@H]1NCCc2cc(OC)c(OC)cc21 (stereo partly drawn) | 97 | - | - | 0 | 0 | - | 99 | 51
O=C(NC(=S)Nc1ccc(N2CCN(C(=O)c3ccccc3)CC2)cc1)c1cccs1 | 51.2 | - | 0 | 0 | 0 | - | 0 | -
Cc1c(C(=O)OCC(=O)Nc2ccc(S(N)(=O)=O)cc2)oc2c1ccc1ccccc12 | 52 | - | 0 | 0 | 0 | - | 0 | -
COc1cccc(CNC(=O)CCC2CCCN(C(=O)CCC(F)(F)F)C2)c1 (stereo not drawn) | 0 | 0 | 0 | 0 | 0 | 0 | - | -
O=C(Cc1cccs1)NCc1cc(Cl)cc(Cl)c1 | 0 | 0 | 0 | 0 | 0 | 0 | - | -
Cc1ccc(C#CC[N+]2(CC#Cc3ccc(C)cc3)CCCCC2)cc1 | 55 | 113 | 74 | 0 | 0 | 0 | 50 | 52
CCn1cc(C(=O)O)c(=O)c2cnc(N3CCN(C(=S)Nc4ccccc4Cl)CC3)nc21 | 0 | 0 | 0 | 0 | 0 | 0 | - | -
CCCCCCCCn1c2c(c(=N)c3ccccc31)CCC2 | 85 | - | 60 | 0 | 0 | - | 86 | 0
O=C1C2C(c3ccccc3)CC=CC2[C@H](c2ccc3ccccc3c2)N1Cc1ccccc1 (stereo partly drawn) | 56.9 | 0 | 0 | 0 | 0 | 0 | 0 | -
Cc1cc(NCc2ccccn2)n2nc(C)c(-c3ccc(Cl)cc3)c2n1 | 61 | 0 | - | 0 | 0 | 77 | 0 | -
COc1cccc(NC(=O)c2cc3c(=O)n4ccccc4nc3n(CC(C)C)c2=N)c1 | 74.0 | 0 | 0 | 0 | 0 | 0 | 68.5 | 41.1
CN(Cc1ccco1)S(=O)(=O)c1nnc(NC(=O)c2ccccc2Cl)s1 | 0 | 0 | 0 | 0 | 0 | 0 | - | -
N/C(Cc1ccccc1)=N\OC(=O)c1cccc2ccccc12 | 98 | 0 | 0 | 0 | 0 | 0 | 67 | 57
COc1ccc(OC)c(-c2oc3ccccc3c(=O)c2O)c1 | 0 | 0 | 0 | 0 | 0 | - | - | -
O=C1CC(N(CCc2ccccc2)C(=S)Nc2ccccc2)C(=O)N1c1ccc(Br)cc1 (stereo not drawn) | 68 | 0 | 0 | 0 | 0 | 0 | 0 | 59
Nc1nonc1-n1nnc(C(=O)N/N=C/c2ccc(Br)cc2)c1CN1CCOCC1 | 0 | 0 | 0 | 0 | 0 | 0 | - | -
O=[N+]([O-])c1cc(-c2nc(-c3ccncc3)no2)ccc1Cl | 99 | 0 | 0 | 0 | 0 | 0 | 81 | 0
CCCCCCNC(=O)c1cn(CC)c2cc(N3CCN(C)CC3)c(F)cc2c1=O | 51.1 | 0 | 0 | 0 | 0 | 0 | 0 | -
OC(CNCC1CCCO1)COc1ccc(OCC(O)CNCC2CCCO2)cc1 (stereo not drawn) | 0 | 0 | 0 | 0 | 0 | 0 | - | -
C=C1CCC2[C@](C)(CO)[C@H](O)CC[C@@]2(C)[C@@H]1C/C=C1\C(=O)OC[C@H]1O (stereo partly drawn) | 69 | 0 | 0 | 0 | 0 | 0 | 63 | 0
COc1cc(OC)c2c(-c3cccc(-c4ccc(OC(F)(F)F)cc4)c3)cc(=O)oc2c1 | 0 | - | - | 0 | 0 | - | - | -
CCN(CC)C(=O)CSc1nnc2nnc3cc(C)ccc3n12 | 0 | 0 | 0 | 0 | 0 | 0 | - | -
CCCC[C@@H](CN[C@H](C)CNC)NCC1CCC(C(C)(C)C)CC1 (stereo partly drawn) | 100.2 | 93.4 | 0 | 0 | 0 | 126.1 | 96.7 | 55.9
COc1ccc(S(=O)(=O)N2CCCCC2)cc1NC(=O)c1[nH]c(C)c(C(C)=O)c1C | 81.9 | - | - | 0 | 0 | - | 59.4 | 43.0
CCN(C(=O)c1cccs1)C1CCS(=O)(=O)C1 (stereo not drawn) | 0 | - | 0 | 0 | 0 | - | - | -
SMILES | Mdm2-MdmX inh | Beta apoptosis | T cruzi inh | UPR XBP1 act | UPR CHOP act | CSC inhib | Mdm2-MdmX conf | Full FLuc ctr
CC(C#N)(NC(=O)CN1CCN(S(=O)(=O)c2ccccc2Cl)CC1)C1CC1 (stereo not drawn) | 0 | 0 | - | 0 | 0 | 0 | - | -
O=C(Nc1ccc(N2CCCCC2)c(Cl)c1)c1cccnc1 | 66.5 | 0 | 0 | 0 | 0 | - | 46.4 | 49.6
O=C(c1c[nH]c2ccccc12)C(Cl)c1ccccc1 (stereo not drawn) | 79 | 0 | 0 | 0 | 0 | 83 | 69 | 52
Cc1cc(C(C)(C)CC(C)(C)C)ccc1OCCOCC[N+](C)(C)Cc1ccccc1 | 100 | 100 | - | 0 | 0 | 118 | 96 | 54
COc1ccc(-c2oc3ccccc3c(=O)c2OC(=O)c2ccc(C)cc2)cc1 | 79 | 0 | 0 | 0 | 0 | 0 | 53 | 0
COc1ccc2cc3c(N)nn(C(=O)c4ccccc4[N+](=O)[O-])c3nc2c1 | 93.3 | 0 | 0 | 0 | 0 | 0 | 87.3 | 51.4
O=C(Nc1ccc(Cc2ccc(NC(=O)C3CC3)cc2)cc1)C1CC1 | 56.9 | 0 | 0 | 0 | 0 | 0 | 0 | -
CC1=CC(C)(C)N2C(=O)C3(C(C#N)=C(N)OC4=C3C(=O)CCC4)c3c(C)c(C)cc1c32 (stereo not drawn) | 0 | 0 | 0 | 0 | 0 | 0 | - | -
Cc1ccc(OCC(=O)NNc2c3ccccc3nc3ccccc23)cc1 | 56.2 | 0 | 0 | 0 | 0 | 0 | 0 | -
CC(=O)Nc1ccc(NC(=O)C(=O)c2cn(CC(=O)N3CCCC3)c3ccccc23)cc1 | 0 | 0 | 0 | 0 | 0 | 0 | - | -
OCCNc1nc(Nc2ccccc2)nc2ccccc12 | 0 | 0 | 0 | 0 | 0 | 0 | - | -
CCC(=O)Nc1nnc(Sc2ccc(N(C)C)cc2)s1 | 0 | 0 | 0 | 0 | 0 | 0 | - | -
O=C(Nc1cccc(Cl)c1)Nc1nnc(CC2=CCCCC2)s1 | 79.9 | 0 | 0 | 0 | 0 | 0 | 42.8 | 87.7
CCOCCCNC(=O)CCn1nc(-c2ccc(Cl)cc2)ccc1=O | 0 | 0 | 0 | 0 | 0 | 0 | - | -
CCCCN(CC)C(=O)c1cc2c(=O)[nH]c3ccc(C)cc3c2s1 | 0 | 0 | 0 | 0 | 0 | 0 | - | -
O=C(NNc1cccc(Cl)n1)c1ccccc1CC[N+](=O)[O-] | 91.7 | 0 | 0 | 0 | 0 | 0 | 0 | -
CCC(=O)Nc1nc2ccccc2n1Cc1ccccc1Cl | 0 | 0 | 0 | 0 | 0 | 0 | - | -
O=C(NCC1CCCO1)c1nn2c(C(F)(F)F)cc(-c3ccco3)nc2c1Cl (stereo not drawn) | 0 | 0 | 0 | 0 | 0 | 0 | - | -
COc1ccc(-c2csc(NC(=S)NC(=O)c3ccc(S(=O)(=O)N(C)C)cc3)n2)cc1OC | 70.4 | 0 | 0 | 0 | 0 | 0 | 0 | -
CCCOc1cccc(-c2nn(-c3ccccc3)cc2/C=C(\C#N)C(=O)NCCCn2ccnc2)c1 | 0 | 0 | 0 | 0 | 0 | 0 | - | -
